Key:
Format in all cases: functional, cell-based
HeLa = test: Cytotoxicity against human HeLa cells after 24 hrs by MTT assay
Method in brief: (§1)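 Standard MTT, 24 h exposure. Cells plated at 10^4/well and allowed 24 h to attach, then exposed to 1–100 μM compound (dissolved in 0.1% DMSO, diluted in medium; vehicle controls 0.1% DMSO). MTT 1 mg/ml for 4 h at 37 °C, formazan dissolved in DMSO, absorbance read at 540 nm. IC50 taken as concentration giving 50% growth inhibition; triplicate.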

[1] = Cytotoxicity against mouse EAC after 24 hrs by MTT assay; conditions: Ehrlich; method in brief: as §1
MCF7 [2] = test: Cytotoxicity against human MCF7 cells after 24 hrs by MTT assay; method in brief: as §1
MCF7 [3] = test: DNA damaging activity in human MCF7 cells assessed as olive tail moment after 24 hrs by alkaline comet assay
Method in brief: (§2)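 Alkaline comet assay in MCF-7 after 24 h exposure to 5–50 μM. About 20,000 cells embedded in 0.75% low-melt agarose over a 1.5% agarose layer. Alkaline unwinding 1 h, then electrophoresis at pH 13 for 20 min, 16 V. Ethidium bromide staining; ~50 cells scored per slide, two slides per concentration; means ± SEM.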

MCF7 [4] = test: Cytotoxicity against human MCF7 cells after 48 hrs by MTT assay; conditions: MCF7, 48 h
Method in brief: (§3)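 MCF-7 time-course MTT. Cells seeded at 5 × 10^3/well and exposed to 1–50 μM compound. Percentage cytotoxicity and IC50 determined at 24, 48 and 72 h of drug incubation. MTT read-out at 540 nm after formazan solubilization in DMSO.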

MCF7 [5] = test: DNA damaging activity in human MCF7 cells assessed as elongated tail length after 24 hrs by alkaline comet assay; method in brief: as §2
MCF7 [6] = test: DNA damaging activity in human MCF7 cells assessed as increase in tail moment after 24 hrs by alkaline comet assay; method in brief: as §2
MCF7 [7] = test: DNA damaging activity in human MCF7 cells assessed as tail DNA content after 24 hrs by alkaline comet assay; method in brief: as §2
MCF7 [8] = test: Cytotoxicity against human MCF7 cells by MTT assay; method in brief: as §3
MCF7 [9] = test: Cytotoxicity against human MCF7 cells after 72 hrs by MTT assay; conditions: MCF7, 72 h; method in brief: as §3

Structure (SMILES)	IC50 (HeLa) [µM]	IC50 [1] [µM]	IC50 (MCF7 [2])	further results
CC(Nc1nc2cc(Cl)c(F)cc2s1)c1ccc(F)cc1 (single isomer, unassigned)	61.9	35.4	Dose-dependent effect	–
COc1ccc(C(C)Nc2nc3cc(Cl)c(F)cc3s2)cc1 (single isomer, unassigned)	–	75.4	Dose-dependent effect	–
C[C@@H](NC(=S)Nc1ccc(F)c(Cl)c1)c1ccccc1	66.2	23.6	Dose-dependent effect	–
C[C@@H](NC(=S)Nc1ccc(F)c(Cl)c1)c1ccc(Cl)cc1	43	17.3	Dose-dependent effect	Activity (MCF7 [3]): Dose-dependent effect; IC50 (MCF7 [4]): 16.3 µM; Activity (MCF7 [5]): Dose-dependent effect; Activity (MCF7 [6]): Dose-dependent effect; Activity (MCF7 [7]): Dose-dependent effect; IC50 (MCF7 [8]): tde; IC50 (MCF7 [9]): 11.4 µM
Fc1cc2sc(N[C@@H]3CCCC[C@@H]3OCc3ccccc3)nc2cc1Cl	60.8	20.6	Dose-dependent effect	–
CC(Nc1nc2cc(Cl)c(F)cc2s1)c1ccccc1 (single isomer, unassigned)	58.9	36.6	Dose-dependent effect	–
CC(Nc1nc2cc(Cl)c(F)cc2s1)C1CCCCC1 (single isomer, unassigned)	72.5	29.8	Dose-dependent effect	–
C[C@@H](NC(=S)Nc1ccc(F)c(Cl)c1)c1ccc(F)cc1	71.4	29.9	Dose-dependent effect	–
Fc1ccc(NC(=S)NC2CCCCC2OCc2ccccc2)cc1Cl (stereo not drawn)	33.8	10.6	Dose-dependent effect	IC50 (MCF7 [4]): 12.8 µM; IC50 (MCF7 [8]; TDE = time-dependent effect): tde; IC50 (MCF7 [9]): 8.61 µM
COc1cccc2c1C(=O)c1c(O)c3c(c(O)c1C2=O)C[C@@](O)(C(=O)CO)C[C@@H]3O[C@H]1C[C@H](N)[C@H](O)[C@H](C)O1 [DOXORUBICIN]	–	4.18	Dose-dependent effect	–
CCCCCC[C@@H](C)NC(=S)Nc1ccc(F)c(Cl)c1	49.1	25.5	Dose-dependent effect	–
CC[C@@H](NC(=S)Nc1ccc(F)c(Cl)c1)c1ccccc1	–	80.2	Dose-dependent effect	–
CCC(Nc1nc2cc(Cl)c(F)cc2s1)c1ccccc1 (single isomer, unassigned)	53.3	32.2	Dose-dependent effect	–
CCCCCC[C@@H](C)Nc1nc2cc(Cl)c(F)cc2s1	48	24.6	Dose-dependent effect	IC50 (MCF7 [4]): 24.8 µM; IC50 (MCF7 [8]; TDE = time-dependent effect): tde; IC50 (MCF7 [9]): 15 µM
COc1ccc([C@@H](C)NC(=S)Nc2ccc(F)c(Cl)c2)cc1	77.5	45.6	Dose-dependent effect	–
C[C@@H](Nc1nc2cc(Cl)c(F)cc2s1)c1ccc(Cl)cc1	69.7	25.5	Dose-dependent effect	–

— ChEMBL document CHEMBL1152486, “Synthesis and antitumor activity of optically active thiourea and their 2-aminobenzothiazole derivatives: a novel class of anticancer agents” (Eur J Med Chem, 2009)
